Only some compounds are listed: those with a hit (about 2.6% of all), similar ones and a draw of the others.
PolyA inh – blocks polyadenylation in yeast reporter cells; S. cerevisiae SKY197-pL101 polyadenylation reporter, beta-gal luminescence; efflux-impaired pdr1/pdr3 knockout yeast; score 100 = 6 SD above DMSO; activity score, % at 12 µM; 0.02% of 300,000 active; AID 1875;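 active means lowest replicate activity score at least 50, where 100 means six control SD above control mean; inconclusive means lowest score under 50 but half or more replicates reach 50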;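 further: yeast exposed to compound for 9 h at 30 °C; higher score means more reporter readthrough which indicates perturbed polyadenylation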
CHT block – inhibitors of human choline transporter CHT | CHT-expressing cells, membrane potential dye, choline response; active compounds read low | B-score at 10 µM | 0.86% of 310,000 active;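 active means B-score over 3 SD under the library average, and starting fluorescence ratio not unusually high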;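 further: choline stimulus applied at its EC90 after an EC20 pre-addition; B-score computed on integrated fluorescence ratio after choline addition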
Target sequence (Q9GZV3 whole entry, looked up): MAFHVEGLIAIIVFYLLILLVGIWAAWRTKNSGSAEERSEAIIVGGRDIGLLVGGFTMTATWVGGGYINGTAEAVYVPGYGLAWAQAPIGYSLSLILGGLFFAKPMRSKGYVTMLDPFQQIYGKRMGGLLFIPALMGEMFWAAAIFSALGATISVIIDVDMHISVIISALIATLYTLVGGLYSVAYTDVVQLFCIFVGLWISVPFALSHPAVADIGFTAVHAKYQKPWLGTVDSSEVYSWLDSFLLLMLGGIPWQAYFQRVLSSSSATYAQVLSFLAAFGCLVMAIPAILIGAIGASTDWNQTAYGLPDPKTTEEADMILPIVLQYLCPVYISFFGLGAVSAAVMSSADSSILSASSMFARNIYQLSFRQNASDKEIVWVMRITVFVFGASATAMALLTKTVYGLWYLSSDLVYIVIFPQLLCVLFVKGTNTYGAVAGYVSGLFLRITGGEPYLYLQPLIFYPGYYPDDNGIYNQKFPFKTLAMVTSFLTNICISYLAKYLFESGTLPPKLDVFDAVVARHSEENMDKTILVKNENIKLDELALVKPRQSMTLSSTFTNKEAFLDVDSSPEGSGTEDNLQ
CHT allo act – allosterically activates the human high affinity choline transporter; Q9GZV3; CHT-expressing cells, membrane potential dye, choline EC20; active compounds read high; LV-AA mutant CHT in HEK293 cells; B-score at 10 µM; 0.49% of 310,000 active; AID 488977;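 active means initial fluorescence not abnormally high and integrated response B-score, plate-corrected, over 3 SD above library mean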
T cruzi inh – T. cruzi replication inhibition; T. cruzi beta-gal in NIH3T3, luminescence, 90 h; inhibition, % (concentration not given with the values); 1.4% of 300,000 active;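 active means mean inhibition across valid replicates above about 55%, limit read from the data; inconclusive means mean below that limit but half or more replicates reach it; inactive means mean below it, under half of replicates reach it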;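 further: signal also drops with host cell toxicity which is not excluded here; 0% = plate median of DMSO wells and 100% = zero luminescence signal; higher percent means less beta-gal luminescence so fewer parasites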
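System: Mouse NIH/3T3 fibroblasts infected with β-gal-expressing T. cruzi Tulahuen C4 | Quantity: NIH/3T3 cells, 5,000 per well | Reagent: 5000 reporter trypomastigotes per well | Dosing: Compound pinned at 50 nL/well, DMSO | Schedule: 3 h host attachment, then at least 90 h co-culture | Detection: GalScreen luminescence, 60 min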
CHT block conf – confirmation of human choline transporter CHT inhibitors | shares compounds with CHT block | CHT-expressing cells, choline membrane potential dye; LV-to-AA substituted CHT, HEK293 cells | CHT activity remaining % of control (active compounds read low), % at 10 µM | 70% of 2,400 active;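 active means choline transporter activity left, mean of duplicates at 10 µM, below buffer-only control mean minus 3 SD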;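 further: depolarization triggered by choline at its EC90 following an EC20 pre-addition; 0% = hemicholinium-3 full block and 100% = buffer-only control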
HEK293 MPD ctr – activity in parental HEK293 cells lacking CHT; shares compounds with CHT block; membrane potential dye, choline response; active = decrease or increase beyond buffer ±3SD; membrane potential ratio readout (active if shifted either direction beyond buffer ±3SD; no single direction) at 10 µM; 4% of 2,400 active;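 further: parental cells lack the transporter so any hit is non-specific; ratio is peak minus trough fluorescence over baseline after EC90 choline challenge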
Numbers without * were called inactive; i = inactive; ? = inconclusive; · = not tested or not shown.

SMILES | PolyA inh | CHT block | CHT allo act | T cruzi inh | CHT block conf | HEK293 MPD ctr
COc1cccc(N2C(=O)N(c3ccccc3)C3CS(=O)(=O)CC32)c1 (stereo not given) | -3 | -4.9* | i | -19 | 70%* | i
COc1ccc(-n2c(SCC(=O)NCC3CCCO3)nc3ccccc32)cc1 (stereo not given) | 3 | -5.5* | i | 13 | i | i
COc1ccccc1CC(Cc1nc2ccccc2[nH]1)c1nc2ccccc2[nH]1 (stereo not given) | -11 | -8.6* | i | 5 | 36%* | i
CC(C)OC(=O)c1c(NC(=O)c2cccs2)sc2c1CCCC2 | 9 | i | i | -8 | · | ·
CN(C)C(CNc1ccc(S(C)(=O)=O)cc1[N+](=O)[O-])Cc1ccccc1 (stereo not given) | -7 | i | i | 39 | · | ·
COc1ccc(CN(C(=O)c2ccco2)c2ccccc2)cc1 | 1 | -5* | i | 17 | i | i
O=C(C[n+]1cccc(Br)c1)c1ccc(-c2ccccc2)cc1 | -13 | -15* | i | 5 | -0.8%* | i
COc1ccc(-c2cc(C(=O)N/N=C(\C)c3cccnc3)c3ccccc3n2)c(OC)c1 | -11 | i | i | 16 | · | ·
Cc1cccc(C(C)C)c1NC(=O)c1cc2ccccc2o1 | 0 | i | i | 15 | · | ·
CCCCn1c(SCC(=O)N2c3ccccc3CCc3ccccc32)nc2c1c(=O)n(C)c(=O)n2C | -11 | i | i | 25 | · | ·
CC1(C)CCCN(C(=O)c2ccc3c(c2NCCO)C(=O)c2ccccc2C3=O)C1 | 7 | -7.2* | i | 10 | 42%* | 2.6*
CCOc1ccc(CCNC(=O)COC(=O)c2c(C)nn(-c3ccccc3)c2C)cc1OCC | -10 | i | i | 21 | · | ·
CCN(CC)C(=O)COc1ccc2c3c(c(=O)oc2c1C)CCCC3 | -6 | i | i | 6 | · | ·
O=C(CCl)N(c1ccc(Cl)cc1)c1c[nH]c2ccccc12 | -29 | -5.9* | i | 58* | 56%* | i
Cc1nc2c(-c3ccccc3)c(C)[nH]n2c(=O)c1Cc1ccccc1 | 6 | i | i | 46 | · | ·
Cc1ccc2c(c1)c(N=NC(N)=S)c(O)n2Cc1ccccc1 | -33 | i | i | 14 | · | ·
COc1cc(/C=C2/C(=O)NN(c3ccc(C)c(Cl)c3)C2=O)cc([N+](=O)[O-])c1O | -18 | i | i | -4 | · | ·
CCOc1cc(/C=C2\C(=O)ON=C2c2ccccc2)cc(Br)c1O | 13 | -5.6* | i | -12 | 44%* | i
CCC1CCCCN1CCCNC(=O)c1cn(CC)c2ccc(S(=O)(=O)N(C)C3CCCCC3)cc2c1=O (stereo not given) | 3 | -8.3* | i | 26 | 50%* | 2.8*
Cc1ccc(S(=O)(=O)Nc2cc(C(=O)NCCN(C)C)ccc2N2CCCCC2)cc1 | · | -15* | i | · | 19%* | 3.2*
Cc1cc(C)n2nc(SCc3cccc(S(=O)(=O)N(C)C)c3)nc2n1 | 6 | -5.3* | i | 19 | 68%* | i
Cc1ccc(-c2nnc(N3CCN(C(=O)Cn4c(=O)n(C)c5ccccc54)CC3)c3ccccc23)cc1 | -10 | i | i | 0 | · | ·
Cc1nnc(SCc2cc(=O)oc3ccc4ccccc4c23)n1Cc1ccccc1 | -7 | i | i | 3 | · | ·
CCCCn1c(SCc2nnc(-c3ccccc3)o2)nc2c1c(=O)n(C)c(=O)n2C | -10 | -5.6* | i | -7 | 34%* | i
Cc1cc(=O)[nH]c(SCc2nc3ccccc3s2)n1 | 12 | i | i | -8 | · | ·
SMILES | PolyA inh | CHT block | CHT allo act | T cruzi inh | CHT block conf | HEK293 MPD ctr
Oc1c(Br)cc(Br)cc1/C=N/c1nc2c(s1)CCCC2 | 7 | -12* | i | 17 | 57%* | i
Cc1ccc(S(=O)(=O)Oc2cccc(/C=N/n3cnnc3)c2)cc1 | -5 | -10* | i | -9 | 56%* | i
O=C(NCc1cnc2ccccn12)C1CCC(=O)N(Cc2ccccc2F)C1 (stereo not given) | -3 | i | i | -5 | · | ·
CCCCc1ccc(NC(=O)CSc2nc(=O)n(CCCN3CCOCC3)c3c2CCC3)cc1 | 2 | -7.9* | i | -4 | 21%* | i
COc1ccc(C(=O)C[n+]2cccc(Br)c2)cc1 | -14 | -19* | i | -8 | -0.1%* | i
O=C(C1CCCN(c2ncnc3c2nc2n3CCCCC2)C1)N1CCN(c2cccc(Cl)c2)CC1 (stereo not given) | 23 | -10* | i | 22 | 47%* | i
CCCCn1c(NC(C)CC)nc2c1c(=O)[nH]c(=O)n2C (stereo not given) | -14 | -5.5* | i | -3 | 37%* | -8.9*
Cn1c(-c2cccc([N+](=O)[O-])c2)cnc1NCc1cccc(F)c1 | -5 | i | i | -5 | · | ·
COCCn1nnnc1C(c1ccc(OC)cc1)N1CCN(C(=O)c2ccco2)CC1 (stereo not given) | 10 | i | i | -4 | · | ·
CN(C)CCOC(=O)Cc1ccc(Cl)cc1 | -3 | -10* | i | 8 | 63%* | i
O=C(c1ccco1)N1CCC(c2nc(-c3ccccc3Cl)no2)CC1 | -15 | -5.7* | i | -18 | i | i
COC(=O)c1ccc(/C(O)=C(\C#N)c2nc3ccccc3s2)cc1 | -2 | -6.5* | i | -6 | i | i
Cn1c(C(=O)NCCN2CCOCC2)cc2c(=O)n(C)c3ccccc3c21 | -12 | i | i | 0 | · | ·
CCOc1ccc(-c2noc(CCC(=O)NC3CCCCC3)n2)cc1OC | -6 | i | i | -17 | · | ·
CCn1c(SCc2nc(-c3ccccc3)no2)nnc1-c1cccs1 | -2 | -5.5* | i | -12 | 47%* | i
CN1c2ccccc2C(O)=C(C(=S)Nc2ccc(F)c(Cl)c2)S1(=O)=O | -13 | -6.4* | i | -11 | 48%* | i
CC(CNC(=O)c1ccc(OC2CCN(Cc3ccccn3)CC2)cc1)c1ccccc1 (stereo not given) | -1 | -12* | i | -1 | 10%* | i
CC1CCN(S(=O)(=O)c2nnc(NC(=O)c3cccc([N+](=O)[O-])c3)s2)CC1 | -10 | -9.6* | i | 3 | 60%* | i
Cc1nn(-c2ccccc2)nc1C(=O)Nc1nnc(C(F)(F)F)s1 | -15 | -12* | i | -13 | 43%* | i
COc1ccc(C)cc1NC(=O)CSc1ccc(-c2ccco2)nn1 | -6 | i | i | -2 | · | ·
O=C(Cn1ncc2c1-c1ccccc1OC2)N(Cc1ccco1)C1CCCCC1 | 7 | -4.9* | i | 13 | i | i

Screening results as filed in PubChem BioAssay.
